# Measured values from different studies.
# Target: G protein-coupled receptor kinase 6 (GRK6, Homo sapiens, UniProt P43250)
SMILES,test,setting,endpoint,result
CCN(CC)CCNC(=O)c1c(C)[nH]c(/C=C2\C(=O)Nc3ccc(F)cc32)c1C,"enzyme activity, inhibitor",10 µM,inhibition,73%
O=C(Nc1cnn(-c2csc(C(=O)NC3COC3)c2)c1)Nc1ccccc1Cl,"enzyme activity, inhibitor",5 µM,remaining activity,97.9%
Cc1cc(NC(=O)c2cccc3cc(-c4cccc5[nH]nc(N)c45)ccc23)ccc1F,"enzyme activity, inhibitor",0.1 µM,activity vs control,93%
Cc1cnc(NC2CCOCC2)nc1-n1cnc(C(=O)NC(CN)c2cc(F)cc(Cl)c2)c1 (stereo not drawn),"enzyme activity, inhibitor, radiometric",1 µM,remaining activity,81%
Cc1ccc(C(=O)NCc2ccsc2)cc1C#Cc1cn(C(C)C)c2ncnc(N)c12,"enzyme activity, inhibitor",1 µM,activity vs control,109%
CNC(=O)c1cc(Oc2ccc(NC(=O)Nc3ccc(Cl)c(C(F)(F)F)c3)cc2)ccn1,"enzyme activity, inhibitor",0.3 µM,inhibition,2%
COc1cc2ncnc(Nc3ccc(Oc4ccccc4)cc3C)c2cc1OC,"enzyme activity, inhibitor",1 µM,inhibition,0%
Cc1ccc(Nc2nccc(N(C)c3ccc4c(C)n(C)nc4c3)n2)cc1S(N)(=O)=O,"enzyme activity, inhibitor",10 µM,inhibition,2%
COc1cc(Cl)c(C(=O)N[C@@H](CN[C@H]2CC[C@@H](N)CC2)Cc2ccc(C#N)cc2)cc1-c1ccc(CN[C@H](C)c2ccc(C)cc2)o1,"enzyme activity, inhibitor",1 µM,remaining activity,100%
O=C1NC(=O)c2cc(Nc3ccc(F)cc3)c(Nc3ccc(F)cc3)cc21,cell-free assay,0.5 µM,remaining signal,98.7%
CN1CC(Oc2cnc(C#N)cc2-c2ccn3nc(NC(=O)C4CC4)cc3c2)C1,"enzyme activity, inhibitor",1 µM,inhibition,9%
CC(C)(C)c1nc2c(s1)c1nc(N)ncc1c1ccc(NS(=O)(=O)c3c(F)cccc3F)c(F)c12,"enzyme activity, inhibitor, radiometric",1 µM,remaining activity,76%
